Legend:
[1] = target: Mitogen-activated protein kinase 14 (Homo sapiens, UniProt Q16539); assay: In vitro inhibitory concentration against Mitogen-activated protein kinase p38 alpha
[2] = target: Mitogen-activated protein kinase 14 (Rattus norvegicus) (UniProt P70618); assay: In vivo percent inhibition of LPS stimulated TNF alpha synthesis in rat at a concentration of 30 mg/kg; type: functional, organism-based; design: dose 30 mg/kg
Summary of the method: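 Female Wistar/Han rats, 8 per group, were dosed orally at −30 min with compound in CMC vehicle (0.9% NaCl, 0.5% Na-CMC, 0.4% polysorbate 80, 0.9% benzyl alcohol) or with vehicle alone. LPS 50 μg/kg was given ip at 0 h. At 1.5 h, blood was taken by cardiocentesis after CO₂ euthanasia, and serum TNFα was measured by ELISA against vehicle controls.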

Mitogen-activated protein kinase 14 (Rattus norvegicus), sequence (P70618 whole entry): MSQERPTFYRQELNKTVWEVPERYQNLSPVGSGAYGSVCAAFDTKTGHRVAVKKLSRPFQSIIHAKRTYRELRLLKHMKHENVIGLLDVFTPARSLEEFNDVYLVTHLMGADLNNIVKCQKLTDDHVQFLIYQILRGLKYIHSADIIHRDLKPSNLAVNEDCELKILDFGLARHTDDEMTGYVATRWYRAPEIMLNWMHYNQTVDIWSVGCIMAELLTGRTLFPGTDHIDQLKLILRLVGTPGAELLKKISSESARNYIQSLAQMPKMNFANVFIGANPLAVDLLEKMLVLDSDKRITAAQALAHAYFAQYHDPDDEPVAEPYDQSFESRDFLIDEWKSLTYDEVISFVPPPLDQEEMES
Mitogen-activated protein kinase 14, sequence (Q16539 whole entry): as the sequence (P70618 whole entry) above, with V17I, H48L, A263T, E321D, F332L counted along it

Structure (SMILES)	IC50 [1] [nM]	inhibition [2] [%]
CCn1c(-c2ccncc2)c(-c2ccc(F)cc2)c2ncccc21	24	41
OCCNc1cc(-c2[nH]c3cccnc3c2-c2ccc(F)cc2)ccn1	3	88
Cn1c(-c2ccncc2)c(-c2ccc(F)cc2)c2ncccc21	98	53
O=C(O)Cn1c(-c2ccncc2)c(-c2ccc(F)cc2)c2ncccc21	23600	50
Fc1ccc(-c2c(-c3ccncc3)[nH]c3ccccc23)cc1	1800	

— ChEMBL document CHEMBL1145138, “Design and synthesis of 4-azaindoles as inhibitors of p38 MAP kinase” (J Med Chem, 2003)
